In ChEMBL document CHEMBL1124660, “Synthesis and in vitro aldose reductase inhibitory activity of compounds containing an N-acylglycine moiety” (J Med Chem, 1989) one finds inhibition and IC50 data, which are given here for 43 compounds.

The term inhibition denotes the drop in the measured response relative to a control, in per cent. The term IC50 denotes the concentration that gives 50% inhibition.

For experiment [1], the target named is Aldo-keto reductase family 1 member B1 (Rattus norvegicus) (UniProt P07943). The experiment can be described thus: Compound was evaluated at 100 uM for the ability to inhibit partially purified aldose reductase obtained from rat lens. Summed up: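 Enzyme: 40%-saturation ammonium sulfate supernatant from homogenized rat lenses, diluted so the control rate was about 0.0100 absorbance/min. Reaction at 30 °C in 0.1 M phosphate, pH 6.2, with 0.104 mM NADPH and 10 mM DL-glyceraldehyde, started by substrate. NADPH loss was read at 340 nm for 3.0 min after a 1.0 min lag. Percent inhibition at 100 µM was taken against the substrate-only control.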

Experiment [2] has as its target T1, Aldo-keto reductase family 1 member B1 (Rattus norvegicus, UniProt P07943). The experiment can be described thus: Inhibition of aldose reductase from rat lens. Value ranges from 10 - 1300. The gist of the method:
(§1)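 Rat lens aldose reductase was the 40% ammonium sulfate supernatant. Assay at 30 °C in 0.1 M phosphate, pH 6.2, with 0.104 mM NADPH and 10 mM DL-glyceraldehyde, following NADPH decrease at 340 nm over 3.0 min. At least four inhibitor concentrations, three or more determinations each.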

In experiment [3] the target is T1, Aldo-keto reductase family 1 member B1. The experiment can be described thus: Inhibition of aldose reductase from rat lens. Value ranges from 35-160. Summed up: as §1
For experiment [4] the target is unchanged. As to the kind of experiment: Inhibition of aldose reductase from rat lens. Value ranges from 16 - 360. The gist of the method:
as §1

The target is the same in experiment [5]. As to the kind of experiment: Inhibition of aldose reductase from rat lens. Value ranges from 8.5 - 410. Summed up:
as §1

The target is the same in experiment [6]. As to the kind of experiment: Inhibition of aldose reductase from rat lens. Value ranges from 32 - 110. Summed up: as §1
For experiment [7] the target is unchanged. The experiment can be described thus: Inhibition of aldose reductase from rat lens. Value ranges from 50 - 650. Summed up:
as §1

The target is the same in experiment [8]. The experiment can be described thus: Inhibition of aldose reductase from rat lens. Value ranges from 10 - 42. The gist of the method: as §1
For experiment [9] the target is unchanged. As to the kind of experiment: Inhibition of aldose reductase from rat lens. Value ranges from 3 - 300. The gist of the method:
as §1

Experiment [10] shares this target. As to the kind of experiment: Inhibition of aldose reductase from rat lens. Value ranges from 7 - 33. Summed up:
as §1

For experiment [11] the target is unchanged. The experiment can be described thus: Inhibition of aldose reductase from rat lens. Value ranges from 9 - 69. Summed up:
as §1

For experiment [12] the target is unchanged. The experiment can be described thus: Inhibition of aldose reductase from rat lens. Value ranges from 110 - 430. The gist of the method: as §1
The target is the same in experiment [13]. As to the kind of experiment: Inhibition of aldose reductase from rat lens. Value ranges from 0.3 - 2.3. Summed up:
as §1

The target is the same in experiment [14]. The experiment can be described thus: Inhibition of aldose reductase from rat lens. Value ranges from 0.15 - 3.3. The gist of the method: as §1
Experiment [15] has the same target. The experiment can be described thus: Inhibition of aldose reductase from rat lens. Value ranges from 6 - 14. The gist of the method:
as §1

Experiment [16] has the same target. As to the kind of experiment: Inhibition of aldose reductase from rat lens. Value ranges from 25-64. Summed up:
as §1

The target is the same in experiment [17]. The experiment can be described thus: Inhibition of aldose reductase from rat lens. Value ranges from 140 - 580. The gist of the method: as §1
Experiment [18] shares this target. The experiment can be described thus: Inhibition of aldose reductase from rat lens. Value ranges from 40 - 680. The gist of the method: as §1
The target is the same in experiment [19]. The experiment can be described thus: Inhibition of aldose reductase from rat lens. Value ranges from 10 - 520. Summed up: as §1
The target is the same in experiment [20]. The experiment can be described thus: Inhibition of aldose reductase from rat lens. Value ranges from 4.9 - 23. Summed up: as §1
Experiment [21] has the same target. The experiment can be described thus: Inhibition of aldose reductase from rat lens. Value ranges from 1.5 - 16. The gist of the method:
as §1

For experiment [22] the target is unchanged. The experiment can be described thus: Inhibition of aldose reductase from rat lens. Value ranges from 17 - 720. Summed up: as §1
Experiment [23] shares this target. As to the kind of experiment: Inhibition of aldose reductase from rat lens. Value ranges from 300 - 1100. Summed up:
as §1

For experiment [24] the target is unchanged. As to the kind of experiment: Inhibition of aldose reductase from rat lens. Value ranges from 5 - 97. Summed up:
as §1

Experiment [25] has the same target. As to the kind of experiment: Inhibition of aldose reductase from rat lens. Value ranges from 20 - 160. Summed up: as §1
The target is the same in experiment [26]. The experiment can be described thus: Inhibition of aldose reductase from rat lens. Value ranges from 7 - 130. The gist of the method: as §1
The target is the same in experiment [27]. As to the kind of experiment: Inhibition of aldose reductase from rat lens. Value ranges from 280 - 490. The gist of the method:
as §1

For experiment [28] the target is unchanged. As to the kind of experiment: Inhibition of aldose reductase from rat lens. Value ranges from 10 - 130. The gist of the method:
as §1

Experiment [29] has the same target. As to the kind of experiment: Inhibition of aldose reductase from rat lens. Value ranges from 0.1 - 7. Summed up: as §1
Experiment [30] shares this target. The experiment can be described thus: Inhibition of aldose reductase from rat lens. Value ranges from 0.6 - 47. Summed up: as §1
The target is the same in experiment [31]. As to the kind of experiment: Inhibition of aldose reductase from rat lens. Value ranges from 1.0 - 34. Summed up:
as §1

The target is the same in experiment [32]. As to the kind of experiment: Inhibition of aldose reductase from rat lens. Value ranges from 0.02 -0.64. Summed up: as §1
Experiment [33] shares this target. The experiment can be described thus: Inhibition of aldose reductase from rat lens. Value ranges from 300 - 2000. The gist of the method: as §1
The target is the same in experiment [34]. The experiment can be described thus: Inhibition of aldose reductase from rat lens. Value ranges from 0.5 - 16. Summed up:
as §1

In experiment [1], `COc1ccc(C(=O)NC(C)C(=O)O)cc1` (stereo not drawn) registered an inhibition of 38%.

In experiment [2], `CC(=O)N(c1ccccc1)C(C)C(=O)O` (stereo not drawn) had an IC50 of 200 µM. Compound `COc1ccc(C(=O)NCC(=O)O)cc1` returned an IC50 in experiment [3] of 71 µM.

In experiment [1], `Nc1ccc(C(=O)NCC(=O)O)cc1` yielded an inhibition of 22%. In [4], `CC(=O)N(c1ccc(C)cc1)C(C)C(=O)O` (stereo not drawn) yielded an IC50 of 128 µM. The compound `O=C(O)Cn1c(=O)c2ccccc2c(=O)c2ccccc21` yielded an IC50 in experiment [5] of 65 µM.

In the case of `O=C(O)CNC(=O)c1ccccc1[N+](=O)[O-]`, half-maximal inhibition in [6] (IC50) was put at 58 µM. Compound `O=C(O)CN(C(=O)c1ccccc1)c1cccc2ccccc12` displayed an IC50 in [7] of 230 µM. `CC(=O)N(CC(=O)O)c1cccc([N+](=O)[O-])c1` came in with an IC50 in experiment [8] of 27 µM. For `O=C(O)CNC(=O)c1ccccc1Cl`, the IC50 in experiment [9] worked out at 31 µM. `Cc1ccc(C(=O)NC(C)C(=O)O)cc1` (stereo not drawn) came in with an inhibition in [1] of 19%. As for `CC(=O)N(CC(=O)O)c1ccc(C)cc1`, the IC50 in [10] is 15 µM. With `CC(=O)N(CC(=O)O)c1cccc2ccccc12`, the inhibition in [1] amounted to 20%. As to `CC(=O)N(CC(=O)O)c1ccc(Cl)cc1`, in [11], the IC50 came to 25 µM. For `Cc1ccc(C(=O)NCC(=O)O)cc1`, the IC50 in experiment [12] was found to be 220 µM.

`O=C(O)CN(C(=O)c1ccccc1)c1cccc([N+](=O)[O-])c1` displayed an IC50 in [13] of 0.86 µM.

Take `O=C(O)CN1C(=O)c2cccc3cccc1c23`: it took 0.67 µM to reach half-maximal inhibition in [14] (IC50).

The compound `CC(=O)N(CC(=O)O)c1ccccc1C` gave an inhibition in experiment [1] of 14%.

In [15], `O=C(O)CN(C(=O)c1ccccc1)c1ccccc1` yielded an IC50 of 9.5 µM. The compound `Nc1cccc(C(=O)NCC(=O)O)c1` came in with an inhibition in experiment [1] of 36%. Turning to `O=C(O)CNC(=O)c1ccc2ccccc2c1`, half-maximal inhibition in experiment [16] (IC50) required 40 µM. `O=C(O)CNC(=O)c1ccc([N+](=O)[O-])cc1` showed an IC50 in experiment [17] of 280 µM. On to `O=C(O)CNC(=O)c1cccc([N+](=O)[O-])c1`, for which the inhibition in experiment [1] is 32%.

In experiment [18], `O=C(O)CN(C(=O)c1ccccc1)c1ccc2ccccc2c1` displayed an IC50 of 220 µM. The compound `O=C(O)CN1C(=O)c2ccccc2CCc2ccccc21` displayed an IC50 in experiment [19] of 79 µM.

Regarding `CC(=O)N(CC(=O)O)c1cccc(C)c1`, in experiment [1], the inhibition stood at 10%. `O=C(O)Cn1c(=O)c2ccccc2c2ccccc21` registered an IC50 in experiment [20] of 10.7 µM. This lies in the double-digit micromolar range. In [21], `O=C(O)CN(C(=O)c1ccccc1)c1ccc(Cl)cc1` returned an IC50 of 5 µM. With `CC(=O)N(c1ccc(Cl)cc1)C(C)C(=O)O` (stereo not drawn), half-maximal inhibition in experiment [22] (IC50) required 110 µM. In the case of `O=C(O)CNC(=O)c1ccc(Cl)cc1` [4-CHLOROHIPPURIC ACID], in experiment [23], the IC50 stood at 550 µM. `CC(=O)N(CC(=O)O)c1ccccc1`: the IC50 in experiment [24] was determined as 21 µM. That is a double-digit micromolar value. On to `CC(=O)N(CC(=O)O)c1ccc(N)cc1`, for which the IC50 in [25] is 55 µM. Compound `COc1ccc(N(CC(=O)O)C(C)=O)cc1` registered an IC50 in experiment [26] of 80 µM. That is a double-digit micromolar value. Take `O=C(O)CNC(=O)c1ccccc1` [HIPPURIC ACID]: the IC50 in [27] was 330 µM. In experiment [28], `CC(=O)N(CC(=O)O)c1ccc(O)cc1` showed an IC50 of 34 µM. This counts as double-digit micromolar.

In turn, `CC(NC(=O)c1ccccc1)C(=O)O` (stereo not drawn) showed an inhibition in experiment [1] of 14%. In experiment [29], `COc1ccc(N(CC(=O)O)C(=O)c2ccccc2)cc1` displayed an IC50 of 0.96 µM. This counts as sub-micromolar. `CC(=O)N(CC(=O)O)c1ccc([N+](=O)[O-])cc1` yielded an IC50 in [30] of 5.8 µM. In turn, `O=C(O)CN(C(=O)c1cccc2ccccc12)c1ccccc1` had an IC50 in [31] of 5.8 µM. `Nc1ccccc1C(=O)NCC(=O)O` registered an inhibition in [1] of 16%. `O=C(O)CN(C(=O)c1cccc([N+](=O)[O-])c1)c1ccc([N+](=O)[O-])cc1` came in with an IC50 in [32] of 0.13 µM. This lies in the sub-micromolar range. Consider `COc1ccc(N(C(C)=O)C(C)C(=O)O)cc1` (stereo not drawn), for which, in experiment [33], the midpoint of inhibition, the IC50, lay at 950 µM. As to `Cc1ccc(N(CC(=O)O)C(=O)c2ccccc2)cc1`, half-maximal inhibition in experiment [34] (IC50) was put at 3 µM.
